According to ChEMBL document CHEMBL1154371, “Cytotoxic xanthone constituents of the stem bark of Garcinia mangostana (mangosteen)” (J Nat Prod, 2009):
pEC50, pIC50: −log10 of the molar value. Activity calls are given as the source filed them. The calls are words filed in the database; no cut-off is given here.

Tests used:
[1] = molecular target: T1, Nuclear factor NF-kappa-B p105 subunit (Homo sapiens, UniProt P19838); assay: Inhibition of p50 after 1 hr by ELISA
T1 sequence (P19838 whole entry): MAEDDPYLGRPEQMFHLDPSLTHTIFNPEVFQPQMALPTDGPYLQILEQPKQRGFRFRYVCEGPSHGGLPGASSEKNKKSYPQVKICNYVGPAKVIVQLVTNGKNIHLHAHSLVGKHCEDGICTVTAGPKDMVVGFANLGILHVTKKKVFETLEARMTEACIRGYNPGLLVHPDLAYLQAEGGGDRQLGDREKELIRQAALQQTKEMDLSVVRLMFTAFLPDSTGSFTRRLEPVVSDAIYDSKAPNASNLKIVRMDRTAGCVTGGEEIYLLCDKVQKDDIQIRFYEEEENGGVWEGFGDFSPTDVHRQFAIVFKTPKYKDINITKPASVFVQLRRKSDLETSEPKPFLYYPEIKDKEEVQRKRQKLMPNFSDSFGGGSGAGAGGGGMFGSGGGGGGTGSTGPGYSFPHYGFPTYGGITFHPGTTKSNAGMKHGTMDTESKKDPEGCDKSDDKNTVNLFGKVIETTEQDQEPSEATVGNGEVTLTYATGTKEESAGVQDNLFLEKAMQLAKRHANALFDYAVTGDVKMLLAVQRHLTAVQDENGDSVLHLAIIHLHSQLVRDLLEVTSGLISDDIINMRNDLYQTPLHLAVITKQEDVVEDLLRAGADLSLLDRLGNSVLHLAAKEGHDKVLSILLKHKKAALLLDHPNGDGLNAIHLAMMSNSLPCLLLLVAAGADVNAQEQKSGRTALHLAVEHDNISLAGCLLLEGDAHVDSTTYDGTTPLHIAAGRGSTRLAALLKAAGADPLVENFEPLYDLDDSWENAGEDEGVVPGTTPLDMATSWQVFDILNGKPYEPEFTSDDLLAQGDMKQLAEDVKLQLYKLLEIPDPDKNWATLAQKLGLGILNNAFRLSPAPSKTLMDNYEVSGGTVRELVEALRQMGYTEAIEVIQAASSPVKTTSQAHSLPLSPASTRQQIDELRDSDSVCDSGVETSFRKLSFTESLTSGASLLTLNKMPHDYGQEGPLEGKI

[2] = molecular target: Transcription factor p65 (Homo sapiens, UniProt Q04206); assay: Inhibition of nuclear factor NF-kappa-B p65 subunit after 1 hr by ELISA
Transcription factor p65, sequence (Q04206 whole entry): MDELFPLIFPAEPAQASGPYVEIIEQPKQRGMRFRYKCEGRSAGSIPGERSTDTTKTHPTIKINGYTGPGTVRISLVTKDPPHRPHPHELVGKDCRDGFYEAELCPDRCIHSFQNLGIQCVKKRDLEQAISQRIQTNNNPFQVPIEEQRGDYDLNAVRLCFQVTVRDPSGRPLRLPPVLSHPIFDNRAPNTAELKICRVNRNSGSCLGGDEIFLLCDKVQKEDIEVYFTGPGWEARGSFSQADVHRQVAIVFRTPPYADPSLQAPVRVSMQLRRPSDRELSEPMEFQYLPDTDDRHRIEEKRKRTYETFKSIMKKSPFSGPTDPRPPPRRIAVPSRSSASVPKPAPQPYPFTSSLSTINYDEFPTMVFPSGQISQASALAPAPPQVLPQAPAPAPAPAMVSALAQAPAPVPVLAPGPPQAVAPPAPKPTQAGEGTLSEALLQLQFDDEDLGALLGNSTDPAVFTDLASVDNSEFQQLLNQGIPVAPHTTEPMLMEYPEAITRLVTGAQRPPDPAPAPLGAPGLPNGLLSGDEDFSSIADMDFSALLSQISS

[3] = system: HT-29; assay: Cytotoxicity against human HT-29 cells; format: functional; details: read-out: ED50 (the source's name)
In short: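 HT-29 human colon cancer cells. Camptothecin was the positive control. Cytotoxic potency is given as ED50.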

[4] = system: HT-29; assay: Growth inhibition of human HT-29 cells implanted at intraperitoneal compartment of NCr nu/nu mouse at 2.5 mg/kg to 20 mg/kg by hollow fiber assay; format: functional, organism-based
In short: (§1)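 Cells were loaded into hollow fibers and implanted at the intraperitoneal site of mice. Compound was given at 2.5, 5, 10 and 20 mg/kg. Paclitaxel at 20 mg/kg was the positive control.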

[5] = system: LNCaP; assay: Growth inhibition of human LNCAP cells implanted at intraperitoneal compartment of NCr nu/nu mouse at 2.5 mg/kg to 20 mg/kg by hollow fiber assay; format: functional, organism-based; in short: as §1
[6] = system: MCF7; assay: Growth inhibition of human MCF7 cells implanted at intraperitoneal compartment of NCr nu/nu mouse at 2.5 mg/kg to 20 mg/kg by hollow fiber assay; format: functional, organism-based

Structure (SMILES) | pIC50 [1] | pIC50 [2] | pEC50 [3] | growth inhibition (GI) [4] | growth inhibition (GI) [5] | growth inhibition (GI) [6]
COc1cc2oc3cc(O)c(OC)c(CC=C(C)C)c3c(=O)c2c2c1CC(O)C(C)(C)O2 (stereo not given) | < 4.70 | < 4.70 | – | – | – | –
COc1c(O)cc2oc3cc(O)c4c(c3c(=O)c2c1CC=C(C)C)OC(C)(C)C(O)C4 (stereo not given) | < 4.70 | < 4.70 | – | – | – | –
COc1c(O)cc2oc3cc4c(c(O)c3c(=O)c2c1CC=C(C)C)C[C@H](C(C)(C)O)O4 | – | – | < 5.00 | – | – | –
COc1cc2oc3cc(O)c(OC)c(CC=C(C)C)c3c(=O)c2c(O)c1CC=C(C)C | 5.12 | 4.92 | 5.77 | – | – | –
COc1c(O)cc2oc3cc4c(c(O)c3c(=O)c2c1CC=C(C)C)CCC(C)(C)O4 | – | – | 5.31 | – | – | –
CC(C)=CCc1c(O)c(CC=C(C)C)c2oc3c(O)cccc3c(=O)c2c1O [8-DEOXYGARTANIN] | < 4.70 | 4.95 | < 5.00 | – | – | –
CC[C@@]1(O)C(=O)OCc2c1cc1n(c2=O)Cc2cc3ccccc3nc2-1 [CAMPTOTHECIN] | – | – | 7.22 | – | – | –
COc1c(O)cc2oc3cc4c(c(O)c3c(=O)c2c1CC=C(C)C)[C@@H](c1c(O)c(CC=C(C)C)c(O)c2c(=O)c3c(CC=C(C)C)c(OC)c(O)cc3oc12)[C@H](C(C)(C)O)O4 [CRATOXYXANTHONE] | < 4.70 | < 4.70 | – | – | – | –
COc1c(O)cc2oc3cc(O)c(CC=C(C)C)c(O)c3c(=O)c2c1CCC(C)(C)O [GARCINONE D] | < 4.70 | 5.49 | 5.64 | – | – | –
CC(C)=CCc1c(O)c(CC=C(C)C)c2oc3c(O)ccc(O)c3c(=O)c2c1O [GARTANIN] | < 4.70 | 4.72 | < 5.00 | – | – | –
COc1c(O)cc2oc3cc4c(c(O)c3c(=O)c2c1CC=C(C)C)C=CC(C)(C)O4 [MANGOSTANIN] | < 4.70 | < 4.70 | 5.04 | – | – | –
COc1c(O)cc2oc3cc(O)c(CC=C(C)C)c(O)c3c(=O)c2c1CC=C(C)C [MANGOSTIN] | < 4.70 | 4.80 | 5.77 | inactive | inactive | inactive
